In brackets after ≈: the same amount, converted by molar mass.
Columns and labels:
[1] = tested on: Streptococcus sp. 'group B'; assay: Antimicrobial activity against Group B streptococcus R8 harboring T77I, S353F and A514V in PBP 2X; V80A and G613R in PBP 2B; and L45P, N163K, N723S and G527V in PBP 1A by broth microdilution method; assay type: functional
Summary of the method: (§1)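 Broth microdilution MICs following CLSI guidelines, using a commercial panel system; GBS clinical isolates and reference strains grown in Todd-Hewitt broth at 37°C. Each strain tested five times to confirm reproducibility, with S. pneumoniae ATCC 49619 as quality-control strain. No β-lactamase activity by acidimetric method in any strain.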

[2] = tested on: Streptococcus sp. 'group B'; assay: Antimicrobial activity against Group B streptococcus serotype Ia R7 harboring T77I, F395V and S353F in PBP 2X; V80A and G613R in PBP 2B; and L45P, N163K, N723S and Y470F in PBP 1A by broth microdilution method; assay type: functional; summary of the method: as §1
[3] = tested on: Streptococcus sp. 'group B'; assay: Antimicrobial activity against Group B streptococcus serotype VI R6 harboring F395L, V405A, R433H, H438Y, A374V and G648A mutations in PBP 2X and T567I mutation in PBP 2B by broth microdilution method; assay type: functional; summary of the method: as §1
[4] = tested on: Streptococcus sp. 'group B'; assay: Antimicrobial activity against Group B streptococcus serotype VI R5 harboring F395L, V405A, R433H, H438Y, and G648A mutations in PBP 2X and T567I mutation in PBP 2B by broth microdilution method; assay type: functional; summary of the method: as §1
[5] = tested on: Streptococcus sp. 'group B'; assay: Antimicrobial activity against Group B streptococcus serotype VI R4 harboring Q557E mutation in PBP 2X and T567I, Y262N mutations in PBP 2B by broth microdilution method; assay type: functional; summary of the method: as §1
[6] = tested on: Streptococcus sp. 'group B'; assay: Antimicrobial activity against Group B streptococcus serotype Ib R3 harboring Q557E, A400V mutations in PBP 2X and T567I, G539E mutations in PBP 2B by broth microdilution method; assay type: functional; summary of the method: as §1
[7] = tested on: Streptococcus sp. 'group B'; assay: Antimicrobial activity against Group B streptococcus serotype VI R2 harboring F395L, V405A, R433H, H438Y, and G648A mutations in PBP 2X and T567I mutation in PBP 2B by broth microdilution method; assay type: functional; summary of the method: as §1
[8] = tested on: Streptococcus sp. 'group B'; assay: Antimicrobial activity against Group B streptococcus serotype VI R1 harboring F395L, V405A, R433H, H438Y, and G648A mutations in PBP 2X and T567I mutation in PBP 2B by broth microdilution method; assay type: functional; summary of the method: as §1
[9] = tested on: Streptococcus sp. 'group B'; assay: Antimicrobial activity against Group B streptococcus serotype Ib C2 harboring E63K mutation in PBP 2A and L41S mutation in PBP 1B by broth microdilution method; assay type: functional; summary of the method: as §1
[10] = tested on: Streptococcus sp. 'group B'; assay: Antimicrobial activity against Group B streptococcus serotype V C1 harboring E63K mutation in PBP 2A and L41S mutation in PBP 1B by broth microdilution method; assay type: functional; summary of the method: as §1
[11] = tested on: Streptococcus sp. 'group B'; assay: Antimicrobial activity against Group B streptococcus serotype VI N4 harboring E63K mutation in PBP 2A and L41S mutation in PBP 1B by broth microdilution method; assay type: functional; summary of the method: as §1
[12] = tested on: Streptococcus sp. 'group B'; assay: Antimicrobial activity against Group B streptococcus serotype III N3 by broth microdilution method; assay type: functional
Summary of the method: (§2)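 Broth microdilution MICs read on a commercial dried panel system (type 3J), following CLSI guidelines. Isolates were grown in Todd-Hewitt broth at 37°C. Each strain was tested five times for reproducibility, with S. pneumoniae ATCC 49619 as the quality-control strain. β-lactamase activity was checked by the acidimetric method.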

[13] = tested on: Streptococcus sp. 'group B'; assay: Antimicrobial activity against Group B streptococcus serotype Ib N2 harboring E63K mutation in PBP 2A and L41S mutation in PBP 1B by broth microdilution method; assay type: functional; summary of the method: as §1
[14] = tested on: Streptococcus sp. 'group B'; assay: Antimicrobial activity against Group B Streptococcus serotype Ia N1 harboring E63K mutation in PBP 2A and L41S mutation in PBP 1B by broth microdilution method; assay type: functional; summary of the method: as §1
[15] = tested on: Streptococcus sp. 'group B'; assay: Antimicrobial activity against Group B Streptococcus serotype III NEM 316 by broth microdilution method; assay type: functional; summary of the method: as §2
[16] = tested on: Streptococcus sp. 'group B'; assay: Antimicrobial activity against Group B Streptococcus serotype V harboring E63K mutation in PBP 2A and L41S mutation in PBP 1B by broth microdilution method

Row | SMILES | MIC [1] [mg/L] | MIC [2] [mg/L] | MIC [3] [mg/L] | MIC [4] [mg/L] | MIC [5] [mg/L] | MIC [6] [mg/L] | MIC [7] [mg/L] | MIC [8] [mg/L] | MIC [9] [mg/L] | MIC [10] [mg/L] | MIC [11] [mg/L] | MIC [12] [mg/L] | MIC [13] [mg/L] | MIC [14] [mg/L] | MIC [15] [mg/L] | MIC [16] [mg/L]
1 | CC1(C)S[C@@H]2[C@H](NC(=O)[C@H](N)c3ccccc3)C(=O)N2[C@H]1C(=O)O [AMPICILLIN] | 0.5 (≈ 1.43 µM) | 0.5 (≈ 1.43 µM) | 0.5 (≈ 1.43 µM) | 0.5 (≈ 1.43 µM) | 0.25 (≈ 0.715 µM) | 0.25 (≈ 0.715 µM) | 0.5 (≈ 1.43 µM) | 0.5 (≈ 1.43 µM) | 0.25 (≈ 0.715 µM) | 0.12 (≈ 0.343 µM) | 0.12 (≈ 0.343 µM) | 0.12 (≈ 0.343 µM) | 0.25 (≈ 0.715 µM) | 0.12 (≈ 0.343 µM) | 0.12 (≈ 0.343 µM) | 0.12 (≈ 0.343 µM)
2 | CO/N=C(\C(=O)N[C@@H]1C(=O)N2C(C(=O)OCOC(=O)C(C)(C)C)=C(/C=C\c3scnc3C)CS[C@H]12)c1csc(N)n1 [CEFDITOREN PIVOXIL] | 0.5 (≈ 0.805 µM) | 0.5 (≈ 0.805 µM) | 0.25 (≈ 0.403 µM) | 0.25 (≈ 0.403 µM) | 0.25 (≈ 0.403 µM) | 0.25 (≈ 0.403 µM) | 0.25 (≈ 0.403 µM) | 0.25 (≈ 0.403 µM) | ≤ 0.06 | ≤ 0.06 | ≤ 0.06 | ≤ 0.06 | ≤ 0.06 | ≤ 0.06 | ≤ 0.06 | ≤ 0.06
3 | CO/N=C(\C(=O)N[C@@H]1C(=O)N2C(C(=O)[O-])=C(C[N+]3(C)CCCC3)CS[C@H]12)c1csc(N)n1 [CEFEPIME] | 1 (≈ 2.08 µM) | 2 (≈ 4.16 µM) | 1 (≈ 2.08 µM) | 1 (≈ 2.08 µM) | 1 (≈ 2.08 µM) | ≤ 0.5 | 1 (≈ 2.08 µM) | 1 (≈ 2.08 µM) | ≤ 0.5 | ≤ 0.5 | ≤ 0.5 | ≤ 0.5 | ≤ 0.5 | ≤ 0.5 | ≤ 0.5 | ≤ 0.5
4 | C=CC1=C(C(=O)O)N2C(=O)[C@@H](NC(=O)/C(=N\OCC(=O)O)c3csc(N)n3)[C@H]2SC1 [CEFIXIME] | > 1 | > 1 | > 1 | > 1 | > 1 | > 1 | > 1 | > 1 | 0.5 (≈ 1.1 µM) | 0.5 (≈ 1.1 µM) | 0.5 (≈ 1.1 µM) | 0.5 (≈ 1.1 µM) | 1 (≈ 2.21 µM) | 0.5 (≈ 1.1 µM) | 0.5 (≈ 1.1 µM) | 0.5 (≈ 1.1 µM)
5 | CO/N=C(\C(=O)N[C@@H]1C(=O)N2C(C(=O)O)=C(COC(C)=O)CS[C@H]12)c1csc(N)n1 [CEFOTAXIME] | 1 (≈ 2.2 µM) | 1 (≈ 2.2 µM) | 0.5 (≈ 1.1 µM) | 0.5 (≈ 1.1 µM) | 0.5 (≈ 1.1 µM) | 0.5 (≈ 1.1 µM) | 0.5 (≈ 1.1 µM) | 0.5 (≈ 1.1 µM) | 0.12 (≈ 0.263 µM) | ≤ 0.06 | ≤ 0.06 | 0.12 (≈ 0.263 µM) | 0.12 (≈ 0.263 µM) | 0.12 (≈ 0.263 µM) | ≤ 0.06 | ≤ 0.06
6 | CN(C)CCn1nnnc1SCC1=C(C(=O)O)N2C(=O)[C@@H](NC(=O)Cc3csc(N)n3)[C@H]2SC1 [CEFOTIAM] | > 4 | > 4 | 4 (≈ 7.61 µM) | 2 (≈ 3.8 µM) | 4 (≈ 7.61 µM) | 4 (≈ 7.61 µM) | 4 (≈ 7.61 µM) | 4 (≈ 7.61 µM) | ≤ 0.5 | ≤ 0.5 | ≤ 0.5 | ≤ 0.5 | ≤ 0.5 | ≤ 0.5 | ≤ 0.5 | ≤ 0.5
7 | CO/N=C(\C(=O)N[C@@H]1C(=O)N2C(C(=O)[O-])=C(C[n+]3ccn4ncccc43)CS[C@H]12)c1nsc(N)n1 [CEFOZOPRAN] | 1 (≈ 1.94 µM) | 2 (≈ 3.88 µM) | 0.5 (≈ 0.97 µM) | 0.5 (≈ 0.97 µM) | 0.5 (≈ 0.97 µM) | 1 (≈ 1.94 µM) | 1 (≈ 1.94 µM) | 0.5 (≈ 0.97 µM) | 0.12 (≈ 0.233 µM) | 0.12 (≈ 0.233 µM) | 0.12 (≈ 0.233 µM) | 0.12 (≈ 0.233 µM) | 0.12 (≈ 0.233 µM) | 0.12 (≈ 0.233 µM) | 0.12 (≈ 0.233 µM) | 0.12 (≈ 0.233 µM)
8 | CC[C@H]1OC(=O)[C@H](C)[C@@H](O[C@H]2C[C@@](C)(OC)[C@@H](O)[C@H](C)O2)[C@H](C)[C@@H](O[C@@H]2O[C@H](C)C[C@H](N(C)C)[C@H]2O)[C@](C)(OC)C[C@@H](C)C(=O)[C@H](C)[C@@H](O)[C@]1(C)O [CLARITHROMYCIN] | 1 (≈ 1.34 µM) | 2 (≈ 2.67 µM) | ≤ 0.12 | ≤ 0.12 | > 2 | ≤ 0.12 | ≤ 0.12 | ≤ 0.12 | ≤ 0.12 | ≤ 0.12 | ≤ 0.12 | ≤ 0.12 | ≤ 0.12 | ≤ 0.12 | ≤ 0.12 | ≤ 0.12
9 | CCC[C@@H]1C[C@@H](C(=O)N[C@@H]([C@H]2O[C@H](SC)[C@H](O)[C@@H](O)[C@H]2O)[C@H](C)Cl)N(C)C1 [CLINDAMYCIN] | ≤ 0.12 | ≤ 0.12 | ≤ 0.12 | ≤ 0.12 | > 1 | ≤ 0.12 | ≤ 0.12 | ≤ 0.12 | ≤ 0.12 | ≤ 0.12 | ≤ 0.12 | ≤ 0.12 | ≤ 0.12 | ≤ 0.12 | ≤ 0.12 | ≤ 0.12
10 | CC[C@H]1OC(=O)[C@H](C)[C@@H](O[C@H]2C[C@@](C)(OC)[C@@H](O)[C@H](C)O2)[C@H](C)[C@@H](O[C@@H]2O[C@H](C)C[C@H](N(C)C)[C@H]2O)[C@](C)(O)C[C@@H](C)C(=O)[C@H](C)[C@@H](O)[C@]1(C)O [ERYTHROMYCIN] | > 2 | > 2 | ≤ 0.12 | ≤ 0.12 | > 2 | ≤ 0.12 | ≤ 0.12 | ≤ 0.12 | ≤ 0.12 | ≤ 0.12 | ≤ 0.12 | ≤ 0.12 | ≤ 0.12 | ≤ 0.12 | ≤ 0.12 | ≤ 0.12
11 | C[C@H]1COc2c(N3CCN(C)CC3)c(F)cc3c(=O)c(C(=O)O)cn1c23.C[C@H]1COc2c(N3CCN(C)CC3)c(F)cc3c(=O)c(C(=O)O)cn1c23.O [LEVOFLOXACIN] | > 8 | > 8 | 4 | 4 | 2 | > 8 | 8 | 8 | > 8 | 0.5 | 0.5 | 0.5 | 0.5 | 1 | 0.5 | 0.5
12 | C[C@@H](O)[C@H]1C(=O)N2C(C(=O)O)=C(S[C@@H]3CN[C@H](C(=O)N(C)C)C3)[C@H](C)[C@H]12 [MEROPENEM] | 0.25 (≈ 0.652 µM) | 0.25 (≈ 0.652 µM) | 0.5 (≈ 1.3 µM) | 0.25 (≈ 0.652 µM) | 0.25 (≈ 0.652 µM) | 0.25 (≈ 0.652 µM) | 0.5 (≈ 1.3 µM) | 0.25 (≈ 0.652 µM) | ≤ 0.12 | ≤ 0.12 | ≤ 0.12 | ≤ 0.12 | ≤ 0.12 | ≤ 0.12 | ≤ 0.12 | ≤ 0.12
13 | CC1(C)S[C@@H]2[C@H](NC(=O)Cc3ccccc3)C(=O)N2[C@H]1C(=O)O [PENICILLIN G] | 1 (≈ 2.99 µM) | 1 (≈ 2.99 µM) | 0.5 (≈ 1.5 µM) | 0.25 (≈ 0.748 µM) | 0.5 (≈ 1.5 µM) | 0.5 (≈ 1.5 µM) | 0.5 (≈ 1.5 µM) | 0.5 (≈ 1.5 µM) | 0.06 (≈ 0.179 µM) | 0.06 (≈ 0.179 µM) | 0.06 (≈ 0.179 µM) | 0.06 (≈ 0.179 µM) | 0.06 (≈ 0.179 µM) | 0.06 (≈ 0.179 µM) | 0.06 (≈ 0.179 µM) | 0.06 (≈ 0.179 µM)
14 | CN(C)[C@@H]1C(O)=C(C(N)=O)C(=O)[C@@]2(O)C(O)=C3C(=O)c4c(O)cccc4[C@@](C)(O)[C@H]3C[C@@H]12 [TETRACYCLINE] | > 4 | > 4 | > 4 | > 4 | > 4 | ≤ 0.5 | > 4 | > 4 | ≤ 0.5 | > 4 | > 4 | > 4 | ≤ 0.5 | > 4 | ≤ 0.5 | > 4

Reference: ChEMBL document CHEMBL1275555, “Genetic heterogeneity in pbp genes among clinically isolated group B Streptococci with reduced penicillin susceptibility” (2008)
